Bioassay records (PubChem BioAssay)
IDE inh: cellular human IDE inhibition; AID 434962; actives 0.41% (n = 320,000); P14735; inhibition, % at 5.59 µM; HEK cells, FAbetaB cleavage, fluorescence polarization;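 active = percent inhibition above the average of all tested compounds plus 3 SD, set per screening campaign, cut at about 16% in these data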;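 note: IDE supplied by intact live HEK cells; FP after avidin binding of uncleaved biotin substrate so inhibition keeps polarization high; 0% = DMSO wells and 100% = 60 µM reference IDE inhibitor Ii1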
procasp7 counter: counter-screen: procaspase-7 (human) activation. AID 463210. recombinant procaspase-7, Ac-DEVD-pNA absorbance 405 nm; D23A/D198A/D206A triple mutant, cannot self-cleave; scale: DMSO 0, 5 µM enzyme 100. actives 0.093% (n = 330,000). activation, % at 8.5 µM. P55210;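 active = percent activation above the screen-wide mean plus 3 SD, cut at about 25% in these data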
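signal = Epi-absorbance of released pNA at 405 nm, two timepoints | assay system = Uncleavable procaspase-7 mutant enzyme | reagent = Ac-DEVD-pNA substrate, 400 µM as added | times = 1 h enzyme–compound preincubation and 2 h substrate reaction, both 25 °C | benchmarks = low DMSO alone, high DMSO plus 5 µM PC-7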
procasp3 activ: activators of human procaspase-3; P42574; recombinant procaspase-3 D3A, Ac-DEVD-pNA absorbance 405 nm; activation, % at 8.5 µM; actives 0.11% (n = 330,000); AID 463141;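 active = activation above the mean of all tested compounds plus 3 SD, cut at about 21% in these data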;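 note: 0% = DMSO alone and 100% = DMSO wells spiked with extra 5 µM PC-3 D3A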
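Test system: Procaspase-3 D3A mutant, all three cleavage aspartates alanine | Dosing: Single dose, 8.5 µM nominal compound, 0.8% DMSO | Schedule: 1 h preincubation, 2 h reaction | Technique: 405 nm absorbance of p-nitroaniline, reads at 0 and 120 min | Repeats: One well per compound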
TPT1 inh: inhibitors of Candida albicans tRNA 2'-phosphotransferase TPT1 | recombinant caTPT1, FP RNA substrate dephosphorylation | inhibition, % at 5 µM | actives 0.81% (n = 300,000);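 active = inhibition above the mean of all tested compounds plus 3 SD, set per screening campaign, cut at about 24% in these data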;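 note: plate controls were DMSO alone for no effect and ferristatin control at 100 nM for full effect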
IDE act: IDE (human) activation, cell-based. P14735. HEK cells, FAbeta-B cleavage, fluorescence polarization; 0% vehicle, 100% cell-free pure enzyme wells. activation, % at 5.96 µM. actives 0.073% (n = 340,000). AID 493087;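 active = activation above the mean of all tested compounds plus 3 SD, set per screening campaign, cut at about 17% in these data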
caTPT1 confirm: TPT1 (C. albicans) inhibition, confirmation | recombinant caTPT1, fluorescence polarization, RNase T1 coupled | AID 2149 | actives 74% (n = 2,400) | inhibition, % at 5 µM | shares compounds with TPT1 inh;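 active = inhibition above the primary screen limit, the mean inhibition of all tested compounds plus 3 SD, cut at about 25% in these data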
RNase T1 counter: blocks Aspergillus oryzae RNase T1, a TPT1 counter-screen | shares compounds with TPT1 inh | RNase T1 cleavage, fluorescence polarization, 1536-well | inhibition, % at 5 µM | actives 83% (n = 2,400);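 active = inhibition above the solvent-only control well mean plus 3 SD, limit set per screening run, cut at about 23% in these data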;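 note: plate controls were DMSO wells with enzyme for no effect and wells without RNase T1 for full effect; inhibitors block cleavage so intact labeled substrate keeps polarization high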
IDE inh confirm: confirmation of human insulin-degrading enzyme inhibitors in cells. actives 51% (n = 1,200). AID 435028. inhibition, % at 5.59 µM. shares compounds with IDE inh. HEK cells, FAbetaB cleavage, fluorescence polarization;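 active = mean inhibition across triplicate wells above the cutoff set by the earlier primary insulin-degrading enzyme screen, cut at about 16% in these data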;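 note: 0% = DMSO wells and 100% = 60 µM reference IDE inhibitor Ii1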
HEK cytotox: HEK cell cytotoxicity, counter-screen for IDE inhibitors. inhibition, % at 5.59 µM. HEK293 cytotoxicity, ATP luminescence. shares compounds with IDE inh. actives 28% (n = 1,200); in the data active = inhibition above about 22%;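 note: 0% = vehicle wells and 100% = reference cytotoxic drug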
Starred values were filed as active, the others as inactive; x = not tested or not shown. Compounds with a hit are over-represented: about 1.2% of the library has one in this group of screens.

SMILES	IDE inh	procasp7 counter	procasp3 activ	TPT1 inh	IDE act	caTPT1 confirm	RNase T1 counter	IDE inh confirm	HEK cytotox
Cc1cc(N2CCCC2)ccc1/C=C1\NC(=S)N(C)C1=O	79*	-22	-44	164*	-119	167*	154*	116*	16
CCN(CC(=O)NCc1ccc(Cl)cc1)C(=O)CCOc1ccc(C)cc1	-1	-5	5	0	0	x	x	x	x
CCOc1cc(/C=C2\SC(=S)N(C(C(=O)O)c3ccccc3)C2=O)ccc1O (stereo not drawn)	68*	-35	-19	45*	-114	48*	61*	140*	11
CCOc1cc(/C=C2/C(=N)N3C(=NC2=O)SN=C3S(C)(=O)=O)ccc1OS(=O)(=O)c1ccccc1	4	3	-7	15	-8	x	x	x	x
Nc1ccc(-c2nc3ccc(N)cc3[nH]2)cc1	1	-3	0	0	3	x	x	x	x
CN(C)c1ccc(C2C=C(c3ccc(Cl)cc3OC(F)F)Nc3ncnn32)cc1 (stereo not drawn)	21*	-40	-43	49*	-22	43*	56*	28*	61*
CCCCN1C(=O)C2Cc3c([nH]c4ccccc34)CN2C1=S (stereo not drawn)	30*	-8	-2	25*	-33	24	38*	94*	13
CN(C)c1ccc(/C=C(\C#N)C(=O)c2ccccc2)cc1	28*	-16	1	158*	-98	162*	150*	96*	18
O=C(CCN1C(=O)/C(=C/c2cccs2)SC1=S)Nc1ccc(O)cc1	2	-2	0	8	-1	x	x	x	x
CCN1C(=O)/C(=C/C=C2/CCCN2C)OC1=S	19*	-15	-15	78*	-30	106*	116*	26*	10
CCN(CC)c1ccc(/C=C(\C#N)C(N)=S)cc1	22*	-23	-23	104*	-101	-3	10	13	11
CC(=Nc1ccccc1)c1sc2ccccc2c1O	20*	-15	-10	31*	-43	51*	67*	51*	12
O=C(NN1C(=O)/C(=C/C=C/c2ccco2)SC1=S)c1ccccc1O	-4	-16	-1	71*	-1	49*	50*	x	x
COc1ccccc1/C=C/C(=O)NNC(=O)c1cccs1	4	6	-5	1	4	x	x	x	x
COc1ccc(-c2ccc(=O)n(CC(=O)NCC3COCCO3)n2)cc1 (stereo not drawn)	-8	6	8	-5	0	x	x	x	x
CC(=O)n1cc([C@H]2C=C(C(N)=O)O[C@@H](OCc3ccc(CO)cc3)C2)c2ccccc21	1	-16	-5	1	5	x	x	x	x
N#C/C(=C/c1ccncc1)c1nc2ccccc2s1	44*	-7	-9	30*	-17	14	21	1	18
Cc1nn(CCO)c(N)c1C1(O)C(=O)Nc2c(Cl)cc(Cl)cc21 (stereo not drawn)	9	-10	-9	-5	-1	x	x	x	x
CCN1C(=O)[C@@H]2Cc3c([nH]c4ccccc34)C(c3ccc(OC)cc3)N2C1=S (stereo partly drawn)	41*	-8	3	65*	-47	48*	60*	20*	61*
N#C/C(=C\c1ccncc1)c1ccccn1	7	-5	-1	-2	3	x	x	x	x
COC(=O)[C@@H]1C[C@H]2CC[C@H](O)C[C@H]2N1Cc1ccccc1OC(=O)c1cccs1	0	-2	-3	8	-1	x	x	x	x
CN(C)c1ccc(/C=C(/NC(=O)c2ccccc2)C(=O)NCCN2CCOCC2)cc1	17*	-8	-2	49*	-1	11	17	10	6
N#C/C(=C\c1ccc(N2CCCCC2)o1)C(=O)Nc1cccc(Br)c1	140*	-44	-25	168*	-103	191*	172*	79*	42*
